The values that follow come from ChEMBL document CHEMBL1141109, “Synthesis of an estrogen receptor beta-selective radioligand: 5-[18F]fluoro-(2R,3S)-2,3-bis(4-hydroxyphenyl)pentanenitrile and comparison of in vivo distribution with 16alpha-[18F]fluoro-17beta-estradiol” (J Med Chem, 2005).

Series [1] in a line: Biodistribution of [18F]FES in alpha estrogen receptor knock out mouse liver after 2 h; (n=3). It is filed as ADME, organism-based. Particulars: in vivo. In short, it runs like this: (§1)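 Female αERKO mice were rested 48 h after shipping and fed estrogen-free chow. They were staged by daily vaginal smears and studied in diestrus. Each received 13 µCi [18F]FES in 100 µL 10% ethanol/saline and was sacrificed at 30 min, 1 h or 2 h (n = 3 per time). Tissue uptake is given as %ID/g ± SD.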

Series [2] can be described thus: Biodistribution of [18F]FES in beta estrogen receptor knock out mouse fat after 2 h; (n=3). The settings on record: in vivo. It is filed as ADME, organism-based, Adipose tissue.
Series [3] can be described thus: Biodistribution of [18F]FES in beta estrogen receptor knock out mouse bone after 1 h; (n=3). It is filed as ADME, organism-based, Bone element. The settings on record: in vivo.
Series [4] is described as follows: Biodistribution of [18F]FES in alpha estrogen receptor knock out mouse fat after 1 h; (n=3). It is filed as ADME, organism-based, Adipose tissue. Particulars: in vivo. In short, it runs like this: (§2)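 Female αERKO mice rested 48 h after shipping and fed estrogen-free chow. Estrous stage was checked by daily vaginal smears, and mice were used in diestrus. Each received 13 µCi [18F]FES in 100 µL 10% ethanol/saline. Animals were sacrificed at 30 min, 1 h or 2 h (n = 3 each). Tissue uptake is reported as %ID/g ± SD.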

Series [5] is described as follows: Biodistribution of [18F]FES in alpha estrogen receptor knock out mouse heart after 2 h; (n=3). It is filed as ADME, organism-based. Particulars: in vivo. Summed up:
as §1

Series [6] in a line: Biodistribution of [18F]FES in alpha estrogen receptor knock out mouse blood after 1 h; (n=3). In kind it is ADME, organism-based. The settings on record: in vivo. In short, it runs like this:
as §1

Series [7] can be described thus: Biodistribution of [18F]FES in beta estrogen receptor knock out mouse fat after 30 min(n=2); mice in nonestrus stage. In kind it is ADME, organism-based, Adipose tissue. Particulars: in vivo, 0.5 h.
Series [8] can be described thus: Biodistribution of [18F]FES in beta estrogen receptor knock out mouse ovaries after 30 min(n=2); mice in nonestrus stage. In kind it is ADME, organism-based, Female gonad. Particulars: in vivo, 0.5 h.
The nature of series [9]: Biodistribution of [18F]-FES in alpha estrogen receptor knock out mouse bone after 30 min; (n=3). Particulars: in vivo, 0.5 h. It is filed as ADME, organism-based, Bone element. In short, it runs like this:
as §2

The nature of series [10]: Biodistribution of [18F]FES in alpha estrogen receptor knock out mouse spleen after 2 h; (n=3). It is filed as ADME, organism-based. The settings on record: in vivo.
The nature of series [11]: Biodistribution of [18F]FES in beta estrogen receptor knock out mouse fat after 30 min; (n=3). In kind it is ADME, organism-based, Adipose tissue. The settings on record: in vivo, 0.5 h.
Series [12] is described as follows: Biodistribution of [18F]FES in beta estrogen receptor knock out mouse uterus after 1 h; (n=3). In kind it is ADME, organism-based. Particulars: in vivo.
Series [13] is described as follows: Biodistribution of [18F]FEDPN in alpha estrogen receptor knock out mouse liver after 2 h; (n=3). In kind it is ADME, organism-based. The settings on record: in vivo. In short, it runs like this: (§3)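 ERKO female mice (αERKO or βERKO), rested 48 h after shipping, placed on estrogen-free chow, and staged by daily vaginal smears. Injected in a nonestrous stage with 11 µCi [18F]FEDPN in 130 µL of 10% ethanol/saline. Killed at 30 min, 1 h or 2 h. Organs counted and reported as %ID/g ± SD, three animals per point.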

A short description of series [14]: Biodistribution of [18F]FEDPN in alpha estrogen receptor knock out mouse muscle after 30 min; (n=3). It is filed as ADME, organism-based, Muscle tissue. Particulars: in vivo, 0.5 h. In short, it runs like this: (§4)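 αERKO and βERKO mice, staged by daily vaginal smears and kept on estrogen-free chow, were studied in a nonestrous stage. Each mouse received 11 μCi of tracer in 130 μL of 10% ethanol/saline. Mice were killed at 30 min, 1 h or 2 h (n = 3 each). Organs were removed, blotted, weighed and gamma-counted against an injectate standard. Uptake is given as %ID/g ± SD.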

Series [15] can be described thus: Biodistribution of [18F]-FEDPN in rat blood after 1 hr when given in tail vein; (n=5). The settings on record: in vivo, iv. In kind it is ADME, organism-based. Summed up:
(§5)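 Immature female Sprague–Dawley rats (<25 days old) anesthetized with isoflurane/O2. Given 20 µCi tracer by tail vein in 150 µL of 20% ethanol/saline. […] Killed at 30 min, 1 h or 2 h. Blood and organs blotted, weighed and gamma-counted against a standard dilution of the injectate. Reported as %ID/g ± SD, n=5.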

Series [16] is described as follows: Biodistribution of [18F]FEDPN in rat ovaries after 30 min when given in tail vein; (n=5). It is filed as ADME, organism-based, Female gonad. Particulars: in vivo, iv, 0.5 h. In short, it runs like this:
(§6)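 Immature female Sprague–Dawley rats (<25 days old) under isoflurane/O2 got 20 µCi tracer in 150 µL 20% ethanol/saline by tail vein. […] Rats were killed at 30 min, 1 h or 2 h. Organs were blotted, weighed and gamma-counted against an injectate standard. Data are %ID/g ± SD, five rats per point.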

Series [17] can be described thus: Biodistribution of [18F]FEDPN in beta estrogen receptor knock out mouse uterus after 30 min; (n=3). In kind it is ADME, organism-based. Particulars: in vivo, 0.5 h. In short, it runs like this: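 αERKO and βERKO mice were fed estrogen-free chow and staged by daily vaginal smears. Mice in a nonestrous stage each received 11 µCi tracer in 130 µL 10% ethanol/saline. Organs were taken at 30 min, 1 h or 2 h and gamma-counted. Uptake is expressed as %ID/g ± SD, three animals per point.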

Series [18] can be described thus: Biodistribution of [18F]FEDPN in alpha estrogen receptor knock out mouse thymus after 30 min; (n=3). The settings on record: in vivo, 0.5 h. It is filed as ADME, organism-based. In short, it runs like this: as §4
Series [19] is described as follows: Biodistribution of [18F]-FEDPN in rat spleen after 2 hr when given in tail vein; (n=5). In kind it is ADME, organism-based. Particulars: in vivo, iv. In short, it runs like this:
as §5

The nature of series [20]: Biodistribution of [18F]FEDPN in beta estrogen receptor knock out mouse spleen after 2 h; (n=3). It is filed as ADME, organism-based. Particulars: in vivo. In short, it runs like this: as §4
A short description of series [21]: Biodistribution of [18F]FEDPN in alpha estrogen receptor knock out mouse ovaries after 2 h; (n=3). In kind it is ADME, organism-based, Female gonad. The settings on record: in vivo. In short, it runs like this:
as §4

Series [22] can be described thus: Biodistribution of [18F]-FEDPN in rat kidney after 1 hr when given in tail vein; (n=5). It is filed as ADME, organism-based. Particulars: in vivo, iv. In short, it runs like this: as §5
The nature of series [23]: Biodistribution of [18F]-FEDPN in rat thymus after 2 hr when given in tail vein; (n=5). It is filed as ADME, organism-based. Particulars: in vivo, iv. Summed up: as §5
Series [24] can be described thus: Biodistribution of [18F]FEDPN in alpha estrogen receptor knock out mouse muscle after 1 h; (n=3). In kind it is ADME, organism-based, Muscle tissue. Particulars: in vivo. Summed up:
as §4

The nature of series [25]: Biodistribution of [18F]FEDPN in rat kidney after 30 min when given in tail vein; (n=5). It is filed as ADME, organism-based. Particulars: in vivo, iv, 0.5 h. In short, it runs like this:
as §6

Series [26] is described as follows: Biodistribution of [18F]FEDPN in rat spleen after 1 h when given in tail vein; (n=5). It is filed as ADME, organism-based. The settings on record: in vivo, iv. In short, it runs like this: as §6
Series [27] in a line: Biodistribution of [18F]FEDPN in beta estrogen receptor knock out mouse thymus after 2 h; (n=3). The settings on record: in vivo. It is filed as ADME, organism-based. In short, it runs like this: as §4
The nature of series [28]: Biodistribution of [18F]FEDPN in rat muscle after 1 h when given in tail vein; (n=5). It is filed as ADME, organism-based, Muscle tissue. The settings on record: in vivo, iv. Summed up:
as §6

The nature of series [29]: Biodistribution of [18F]FEDPN in beta estrogen receptor knock out mouse ovaries after 2 h; (n=3). It is filed as ADME, organism-based, Female gonad. Particulars: in vivo. Summed up:
as §4

Series [30] is described as follows: Biodistribution of [18F]FEDPN in beta estrogen receptor knock out mouse thymus after 1 h; (n=3). In kind it is ADME, organism-based. The settings on record: in vivo. In short, it runs like this: as §4
A short description of series [31]: Biodistribution of [18F]FEDPN in alpha estrogen receptor knock out mouse kidney after 1 h; (n=3). It is filed as ADME, organism-based. Particulars: in vivo. Summed up:
as §3

A short description of series [32]: Biodistribution of [18F]FEDPN in beta estrogen receptor knock out mouse blood after 30 min; (n=3). It is filed as ADME, organism-based. Particulars: in vivo, 0.5 h. Summed up:
as §4

Series [33] can be described thus: Biodistribution of [18F]-FEDPN in alpha estrogen receptor knock out mouse spleen after 1 h; (n=3). It is filed as ADME, organism-based. Particulars: in vivo. Summed up:
as §3

A short description of series [34]: Biodistribution of [18F]FEDPN in alpha estrogen receptor knock out mouse spleen after 2 h; (n=3). The settings on record: in vivo. It is filed as ADME, organism-based. Summed up:
as §4

A short description of series [35]: Biodistribution of [18F]FEDPN in rat lung after 1 h when given in tail vein; (n=5). Particulars: in vivo, iv. In kind it is ADME, organism-based. In short, it runs like this:
as §6

Series [36] is described as follows: Biodistribution of [18F]FEDPN in rat ovaries after 2 h when given in tail vein; (n=5). In kind it is ADME, organism-based, Female gonad. The settings on record: in vivo, iv. Summed up:
as §6

As to `C[C@]12CC[C@@H]3c4ccc(O)cc4CC[C@H]3[C@@H]1C[C@@H](F)[C@@H]2O` [FLUOROESTRADIOL], the Biodistribution in series [1] was determined as 3.67 %ID/g; in [2] it was 0.41 %ID/g; in series [3], 1.08 %ID/g; in [4], 0.14 %ID/g; in series [5] it was 0.1 %ID/g; in [6], 0.21 %ID/g. Moreover, the Biodistribution was 2.31 %ID/g in series [7]; 6.6 %ID/g in series [8]; 0.44 %ID/g in series [9]; 0.18 %ID/g in series [10]; 2.01 %ID/g in series [11]; 9.81 %ID/g in series [12].

For the compound `N#C[C@H](c1ccc(O)cc1)[C@@H](CCF)c1ccc(O)cc1`, the Biodistribution in series [13] came out at 1.93 %ID/g; in [14], 1.21 %ID/g; in [15], 0.55 %ID/g; in series [16] it was 0.93 %ID/g; in [17] it was 1.85 %ID/g; in series [18] it was 1.27 %ID/g. Besides, the Biodistribution in series [19] is reported as 0.06 %ID/g; in series [20], 0.12 %ID/g; in [21], 0.28 %ID/g; in series [22], 1.75 %ID/g; in [23], 0.08 %ID/g; in series [24], 0.59 %ID/g. In addition, the Biodistribution is 2 %ID/g in series [25]; 0.16 %ID/g in series [26]; 0.11 %ID/g in series [27]; 0.22 %ID/g in [28]; 0.17 %ID/g in [29]; 0.25 %ID/g in series [30]. For the same compound, the Biodistribution was 2.97 %ID/g in series [31]; 0.79 %ID/g in [32]; 0.61 %ID/g in [33]; 0.12 %ID/g in series [34]; 0.44 %ID/g in series [35]; 0.21 %ID/g in series [36].
